MEKK2 mut-MEK5: signal of MEK5 binding to mutant human MEKK2 PB1 domain | bead flow cytometry, Alexa488-MEK5 binding to MEKK2 mutant | percent response, % at 10 µM | 290,000 tested, 0.35% active; in the data active = percent response above about 24%, passing the limit was not always enough
Rce1 inhib: blocks yeast Ras-converting enzyme. yeast membranes, quenched prenylated peptide cleavage fluorescence. calls only. AID 2563. 290,000 tested, 0.27% active. Q03530;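 active = fall in fluorescence gain of 50% or more versus controls, with final raw signal at or below 3038400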;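 also: plate controls were neutral control wells for no effect and wells lacking membranes for full effect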
MEKK3 PB1 HTS: MEKK3-MEK5 PB1 interaction, increase or decrease; binding response (% of control), % at 10 µM; AID 1529; 290,000 tested, 1.4% active; bead-based flow cytometry, Alexa488-MEK5 binding to MEKK3; actives lie on both sides; 0 = blocked by unlabeled MEK5, 100 = vehicle;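 active = binding response more than 3 SD above or below the average of its plate-row segment, actives on both sides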;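 also: Alexa488 bead fluorescence after subtracting the streptavidin-only scavenger bead signal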
Target sequence (Q99759 whole entry, looked up): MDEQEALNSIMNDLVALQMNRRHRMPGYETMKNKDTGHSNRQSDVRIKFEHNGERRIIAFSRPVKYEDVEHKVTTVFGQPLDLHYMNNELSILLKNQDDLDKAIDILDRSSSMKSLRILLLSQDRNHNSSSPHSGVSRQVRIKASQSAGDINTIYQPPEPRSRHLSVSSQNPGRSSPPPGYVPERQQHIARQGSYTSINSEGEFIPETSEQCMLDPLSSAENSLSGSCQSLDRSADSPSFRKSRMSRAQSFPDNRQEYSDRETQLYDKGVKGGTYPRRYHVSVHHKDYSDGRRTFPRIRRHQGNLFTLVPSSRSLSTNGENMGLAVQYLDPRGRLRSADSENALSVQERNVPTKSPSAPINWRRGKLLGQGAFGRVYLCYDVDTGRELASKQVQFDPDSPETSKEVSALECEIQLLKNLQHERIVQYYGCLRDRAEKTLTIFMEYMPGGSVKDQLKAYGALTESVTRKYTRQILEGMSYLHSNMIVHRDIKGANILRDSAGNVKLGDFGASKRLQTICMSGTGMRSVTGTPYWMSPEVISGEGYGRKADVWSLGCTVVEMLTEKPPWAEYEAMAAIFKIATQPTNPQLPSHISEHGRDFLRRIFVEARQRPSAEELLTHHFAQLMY
UCH37 DUB inh: blocks the human deubiquitinase UCH37; Q9Y5K5; purified proteasome/UCH37, Ub-AMC cleavage fluorescence; inhibition, % (concentration not given with the values); 330,000 tested, 0.33% active; AID 588478;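 active = mean inhibition over replicate wells above about 20%, limit read from the data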;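 also: 0% = compound-free wells with enzyme and 100% = wells lacking proteasome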
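Assay system: Proteasome-bound UCH37. Buffer or medium: pH 7.4 Tris-HCl (50 mM) with ovalbumin, ATP-MgCl2, DTT. Incubation: 30 min preincubation with enzyme, 25 min cleavage at room temperature. Measured by: fluorescence, ex 355 nm, em 460 nm. Read-out basis: percent inhibition. Control set: wells without proteasome as full block, compound-free enzyme plus substrate as uninhibited.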
MEKK2 WT-MEK5: raises or lowers MEK5 binding to wildtype human MEKK2 PB1 domain. binding response (% of control), % at 10 µM. Q9Y2U5. AID 1531. 290,000 tested, 1.1% active. bead flow cytometry, Alexa488-MEK5 binding to MEKK2 WT; actives lie on both sides; in the data active = binding response below about 67% or above about 130%
T cell HTS: modulates CD8 T cell binding to vesicles; response (vesicle binding), % at 7 µM; 330,000 tested, 0.068% active; AID 2052; 2C CD8+ T cell-vesicle binding, flow cytometry; hits give low values;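 active = response, share of CD8 T cells binding vesicles, and their 90th percentile fluorescence all below set limits, cut at about 80% in these data, passing the limit was not always enough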;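 also: values below 100% mean blocked vesicle binding to the CD8+ T cells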
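Read-out – percent CD8+ FL2 mean versus row control · System – murine 2C transgenic CD8+ T lymphocytes · Times – 1.5 h cell–vesicle binding at 37 °C, then 20 min icy labelling · Control set – naked vesicles low, QL9 vesicles with vehicle high · Detection – cytometric PE anti-B7-1 and Alexa647 anti-CD8 signals after 1% paraformaldehyde fixation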
MEKK2wt confirm: raises or lowers MEK5 binding to wildtype human MEKK2, retest. shares compounds with MEKK3 PB1 HTS. bead flow cytometry, Alexa488-MEK5 binding to MEKK2 WT; actives lie on both sides. binding response (% of control), % at 10 µM. 5,900 tested, 2.4% active. AID 1892; in the data active = binding response below about 16% or above about 210%; inactive = in between
MEKK2mut-MEK5: signal of MEK5 binding to mutant human MEKK2, retest. percent response, % at 10 µM. shares compounds with MEKK3 PB1 HTS. 5,900 tested, 2% active. bead flow cytometry, Alexa488-MEK5 binding to MEKK2 mutant; in the data active = percent response mostly above about 71%, no sharp cut-off; inactive = mostly below about 38%;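 also: higher means compound restores mutant binding toward wildtype level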
MEKK3 confirm: confirmation of inhibitors of MEK5 binding to human MEKK3 | shares compounds with MEKK3 PB1 HTS | bead flow cytometry, Alexa488-MEK5 binding to MEKK3; hits give low values | binding response (% of control), % at 10 µM | 5,900 tested, 1.8% active | AID 1894;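 active = binding response below 72% of control, or above a set upper limit, though filed actives all read lower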;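 also: 100% = DMSO only wells and 0% = binding blocked by excess unlabeled MEK5; lower values mean stronger disruption of MEK5 binding to MEKK3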
The depositor's hits bear a star; i = inactive; . = no result given; [ ] = another dose, or the depositor's remark. Sampled rows, rich in hits. Any-hit rate of the full collection: about 2.5%.

SMILES | MEKK2 mut-MEK5 | Rce1 inhib | MEKK3 PB1 HTS | UCH37 DUB inh | MEKK2 WT-MEK5 | T cell HTS | MEKK2wt confirm | MEKK2mut-MEK5 | MEKK3 confirm
NC(=O)C(c1ccccc1)c1ncc(C(F)(F)F)cc1Cl (stereo not given) | -2 | i | 96 | 1 | 93 | 498 | . | . | .
NC(=NOC(=O)Cc1ccc([N+](=O)[O-])cc1)c1ccc([N+](=O)[O-])cc1 | . | . | . | 0 | . | . | . | . | .
COc1ccc(C=NNC(=O)Cn2c(Cc3ccc(OC)c(OC)c3)nc3ccccc32)cc1 | . | . | . | 0 | . | . | . | . | .
CCOC(=O)C(=CNc1ccc(NC2=NCC(C)S2)cc1)C(=O)OCC (stereo not given) | 1 | i | 138* | -1 | 112 | 441 | 110 | 5 | 101
CCCCCN=C(N)N/N=C/c1c[nH]c2ccc(OC)cc12 | 40* | i | 117 | . | 263* | 103 | 181 | 46 | 110
COc1ccc(CN2C(=O)c3ccccc3C(C=NOCc3ccc(Cl)cc3)C2=O)cc1 (stereo not given) | . | . | . | -42 | . | . | . | . | .
O=[N+]([O-])c1ccccc1CN1CCN(c2ncccn2)CC1 | 4 | i | 106 | 7 | 105 | 298 | . | . | .
COc1cc(C=NNC(=O)C2(O)c3ccccc3-c3ccccc32)ccc1O | . | . | . | 0 | . | . | . | . | .
O=C(NN=Cc1ccc(Br)s1)c1cccnc1 | . | . | . | 6 | . | . | . | . | .
Cc1nn(-c2ccccc2)c(Cl)c1C=NN1CCN(c2ccccn2)CC1 | . | . | . | 2 | . | . | . | . | .
COCCNC(=S)NC1CC2CCCC(C1)N2Cc1cccs1 (stereo not given) | -10 | i | 82*[inhibitor] | 3 | 86 | 172 | 99 | -2 | 97
CCC(=NNC(=O)c1ccncc1)C12CC3CC(CC(C3)C1)C2 | . | . | . | 7 | . | . | . | . | .
Cc1ccc2c(c1)C(=NC1CCCCC1)c1cc3ccccc3nc1-2 | 1 | i | 67*[inhibitor] | 2 | 101 | 213 | 107 | 7 | 105
O=C1C(Cl)=C(Nc2ccccc2)C(=O)c2ccccc21 | 0 | i | 98 | 6 | 97 | 548 | . | . | .
CN(C)CCCn1c(SCC(=O)Nc2nc(-c3cccc(Br)c3)cs2)nc2ccccc2c1=O | 55* | i | 128* | 9 | 265* | 365 | 272* | 166* | 114
COc1cccc(C=NNC(=O)CCc2ccccc2)c1 | . | . | . | 1 | . | . | . | . | .
O=C(O)CCN1C(=O)C2C3CC(C2C1=O)C1C(c2ccccc2)c2sc(=O)[nH]c2SC31 (stereo not given) | 2 | i | 102 | 4 | 97 | 326 | . | . | .
Cc1cccc(CSc2nc3c(c(=O)[nH]2)CCC3)c1 | 3 | i | 134* | 5 | 115 | 479 | 109 | 8 | 103
CN(C)Cc1c(C(=O)NN=Cc2ccoc2)nnn1-c1nonc1N | . | . | . | 4 | . | . | . | . | .
O=C(NN=CC1CC2CCC1C2)c1c[nH]c2ccccc12 (stereo not given) | . | . | . | 5 | . | . | . | . | .
O=C(C[n+]1cccc2ccccc21)c1ccc(Br)cc1 | 234* | i | 24*[inhibitor] | 3 | . | 260 | 107 | 1 | 91
Cc1cccc(S(=O)(=O)NN=c2sc3ccccc3n2C)c1 | . | . | . | 4 | . | . | . | . | .
CCCCCCCCCCn1ccc(=N)cc1 | 30 | i | 125 | 4 | 148* | 150 | 126 | 21 | 108
COc1ccc(-c2csc(NC(=O)C3CCCCN3S(=O)(=O)c3ccccc3)n2)cc1 (stereo not given) | -6 | i | 80*[inhibitor] | 1 | 90 | 101 | 95 | -5 | 95
CCOC(=O)Nc1cc(Br)c2c(c1)OCCO2 | -20 | i | 0.0*[inhibitor] | 6 | -4.0*[inhibitor] | 445 | 103 | 1 | 104
SMILES | MEKK2 mut-MEK5 | Rce1 inhib | MEKK3 PB1 HTS | UCH37 DUB inh | MEKK2 WT-MEK5 | T cell HTS | MEKK2wt confirm | MEKK2mut-MEK5 | MEKK3 confirm
CC1CCCCN1C(=O)COc1ccccc1F (stereo not given) | 0 | i | 135* | 5 | 113 | 454 | 104 | 0 | 103
C[N+]1(CC(=O)NNc2c3ccccc3nc3ccccc23)CCOCC1 | -3 | i | 101 | 12 | 98 | 256 | . | . | .
CC(=O)Nc1ccc(S(=O)(=O)N[C@@H](C)C(=O)OCc2ccc(Cl)cc2)cc1 | 0 | i | 144* | -1 | 107 | 314 | 107 | 0 | 102
CN(C)C(=O)C[n+]1ccc(C(N)=O)cc1 | -1 | i | 96 | 3 | 96 | 514 | . | . | .
COc1ccc(C)cc1N(C(=O)COc1cccc(F)c1)c1nc2ccccc2s1 | 1 | i | 143* | 1 | 108 | 317 | 96 | -7 | 87
CCN(CC)c1ccc2cc(-c3nnc(-c4ccccc4)o3)c(=O)oc2c1 | -3 | i | 89 | -12 | 60*[inhibitor] | 320 | 75 | -14 | 94
O=C(NN=Cc1cc(Cl)cc([N+](=O)[O-])c1O)C1CC1 | . | . | . | 10 | . | . | . | . | .
Cc1ccc(NC(=O)c2ccncc2)cc1[N+](=O)[O-] | 0 | i | 152* | 3 | 105 | 229 | 104 | 6 | 107
Oc1c(C=Nc2cccc3cccnc23)sc2ccccc12 | -14 | i | 82 | . | 50*[inhibitor] | 372 | 62 | -24 | 89
CCC(C)(C)c1ccc(OCCCC[n+]2ccccc2)c(C(C)(C)CC)c1 | 41 | i | 109 | 6 | 185* | 149 | 199 | 65 | 110
CCCN1C(=O)/C(=C\C=C2/Sc3ccccc3N2CCO)SC1=S | -17 | i | 68*[inhibitor] | 12 | 33*[inhibitor] | 154 | 90 | -8 | 96
Cc1ccccc1C(=O)Nc1c(C(=O)N2CCCC2)cnn1-c1ccccc1 | -2 | i | 91 | 1 | 96 | i | . | . | .
COc1ccc(/C(N)=N/OC(=O)Cc2cccs2)cc1OC | 0 | i | 150* | 2 | 102 | 85 | 93 | -1 | 98
C(=Nn1cnnc1)c1ccc(OC2CSC2)cc1 | . | . | . | 9 | . | . | . | . | .
CCOC(=O)c1ccc2c(c1)nc(SCC(=O)c1cc3ccccc3o1)n2CC | -51 | i | 73*[inhibitor] | 4 | 55*[inhibitor] | 240 | 98 | -3 | 100
